In ChEMBL document CHEMBL1255214, “Structure-based design of imidazo[1,2-a]pyrazine derivatives as selective inhibitors of Aurora-A kinase in cells” (Bioorg Med Chem Lett, 2010):

Tests used:
[1] = target: T1, Aurora kinase A (Homo sapiens) (UniProt O14965); assay: Inhibition of human aurora A at 10 uM
T1 sequence (whole entry): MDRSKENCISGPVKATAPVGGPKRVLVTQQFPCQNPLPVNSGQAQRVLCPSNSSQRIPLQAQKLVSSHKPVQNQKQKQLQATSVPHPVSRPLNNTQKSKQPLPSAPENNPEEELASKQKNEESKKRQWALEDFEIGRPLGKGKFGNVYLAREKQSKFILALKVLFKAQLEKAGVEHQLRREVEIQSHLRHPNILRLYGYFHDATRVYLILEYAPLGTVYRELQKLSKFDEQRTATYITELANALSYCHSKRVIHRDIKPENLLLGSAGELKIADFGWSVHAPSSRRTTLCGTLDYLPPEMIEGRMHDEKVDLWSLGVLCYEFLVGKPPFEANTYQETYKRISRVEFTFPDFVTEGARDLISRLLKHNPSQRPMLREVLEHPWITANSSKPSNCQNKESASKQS
How it was run: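 Recombinant human Aurora-A kinase, tested at a single concentration; percent inhibition reported as mean of samples run in triplicate.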

Aurora kinase A = target: T2, Aurora kinase A (Homo sapiens, UniProt O14965); assay: Inhibition of human aurora A
T2 sequence (O14965 whole entry): T1 sequence (whole entry)
How it was run: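 Recombinant human Aurora-A kinase; IC50 measured by either a Flashplate or a Filterplate assay. Values are means of two independent determinations, or mean (SD) where n >2; some are means of samples run in triplicate.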

HCT-116 = assay: Growth inhibition of human HCT116 cells; type: functional
How it was run: (§1)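 MTT read-out of cell growth, with GI50 taken from the resulting data.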

HeLa = assay: Growth inhibition of human HeLa cells; type: functional; how it was run: as §1
Homo sapiens = organism: Homo sapiens; assay: Selectivity ratio of IC50 for human aurora B to IC50 for human aurora A
Aurora kinase C = target: T3, Aurora kinase C (Homo sapiens, UniProt Q9UQB9); assay: Inhibition of human aurora C
T3 sequence (Q9UQB9 whole entry): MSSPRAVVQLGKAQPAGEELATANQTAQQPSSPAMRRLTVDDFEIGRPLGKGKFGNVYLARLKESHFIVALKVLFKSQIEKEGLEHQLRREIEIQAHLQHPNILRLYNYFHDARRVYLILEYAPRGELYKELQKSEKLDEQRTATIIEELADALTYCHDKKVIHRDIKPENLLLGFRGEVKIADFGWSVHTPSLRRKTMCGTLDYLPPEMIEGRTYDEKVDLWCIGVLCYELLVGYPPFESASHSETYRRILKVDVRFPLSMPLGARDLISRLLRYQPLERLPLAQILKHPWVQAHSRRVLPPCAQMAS
How it was run: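 Recombinant human Aurora-C kinase; IC50 measured by Filterplate assay.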

Aurora kinase B = Aurora kinase B (Homo sapiens, UniProt Q96GD4); assay: Inhibition of human aurora B
Sequence of Aurora kinase B (Q96GD4 whole entry): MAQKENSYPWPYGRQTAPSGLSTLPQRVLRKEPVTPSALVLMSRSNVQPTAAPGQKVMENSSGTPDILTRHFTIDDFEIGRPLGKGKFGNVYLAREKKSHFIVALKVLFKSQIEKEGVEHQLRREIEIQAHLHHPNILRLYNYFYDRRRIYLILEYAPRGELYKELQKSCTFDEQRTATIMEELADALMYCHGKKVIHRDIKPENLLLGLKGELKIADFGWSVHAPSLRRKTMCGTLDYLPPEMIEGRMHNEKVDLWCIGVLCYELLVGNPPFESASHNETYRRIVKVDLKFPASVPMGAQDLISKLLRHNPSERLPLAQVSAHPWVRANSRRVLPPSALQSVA

Row | SMILES | inhibition [1] [%] | IC50 (Aurora kinase A) [µM] | other results
1 | COc1ccc(Nc2nc(-c3ccc(F)nc3)cn3ccnc23)cc1 | 32 |  | 
2 | c1cncc(-c2cn3ccnc3c(NCc3ccc(N4CCOCC4)cc3)n2)c1 | 41 |  | 
3 | c1cncc(-c2cn3c(-c4cccnc4)cnc3c(Nc3ccc(N4CCOCC4)cc3)n2)c1 |  | 4.2 | 
4 | Cc1cnc2c(Nc3ccc(N4CCOCC4)cc3)nc(-c3cccnc3)cn12 |  | 0.208 | GI50 (HCT-116): 7.2 µM; GI50 (HeLa): 6.5 µM
5 | c1cncc(-c2cn3ccnc3c(Nc3ccc(N4CCOCC4)cc3)n2)c1 |  | 2.12 | 
6 | c1cncc(-c2cn3ccnc3c(NCc3ccc4c(c3)OCCO4)n2)c1 | 35 |  | 
7 | CN(c1ccccc1)c1nc(-c2cccnc2)cn2ccnc12 | 27 |  | 
8 | COc1ccc(Nc2nc(-c3cccc(NS(=O)(=O)c4ccc(OC)cc4)c3)cn3ccnc23)cc1 |  | 6.7 | 
9 | O=C(O)c1ccc(Nc2ncc3c(n2)-c2ccc(Cl)cc2C(c2c(F)cccc2F)=NC3)cc1 |  |  | Ratio IC50 (Homo sapiens): 90
10 | Clc1cnc2c(Nc3ccc(N4CCOCC4)cc3)nc(-c3cccnc3)cn12 |  |  | IC50 (Aurora kinase C): 1950 nM; GI50 (HCT-116): 3.9 µM; GI50 (HeLa): 28 µM
11 | CS(=O)(=O)NCc1cccc(-c2cn3c(Cl)cnc3c(Nc3ccc(N4CCOCC4)cc3)n2)c1 |  |  | Ratio IC50 (Homo sapiens): 70; IC50 (Aurora kinase B): 10.5 µM
12 | c1ccc(Nc2nc(-c3cccnc3)cn3ccnc23)cc1 |  | 6.7 | 
13 | CC(=O)Nc1ccc(Nc2nc(-c3cccnc3)cn3ccnc23)cc1 |  | 2.5 | 
14 | COc1ccc(Nc2nc(-c3cccc(NS(=O)(=O)c4cccnc4)c3)cn3ccnc23)cc1 |  | 4.5 | 
15 | c1cncc(-c2cn3ccnc3c(NCCN3CCOCC3)n2)c1 | 33 |  | 
16 | COc1ccc(Nc2nc(-c3cnn(Cc4ccccc4)c3)cn3ccnc23)cc1 | 38 |  | 
17 | O=C(Nc1ccc(Nc2nc(-c3cccnc3)cn3ccnc23)cc1)c1ccccc1 |  | 3.75 | 
18 | COCC(=O)Nc1cccc(-c2cn3ccnc3c(Nc3ccc(OC)cc3)n2)c1 |  | 7.31 | 
19 | COc1ccc(Nc2nc(-c3ccc(Cl)nc3)cn3ccnc23)cc1 | 28 |  | 
20 | COc1ccc(Nc2nc(-c3cccc(N)c3)cn3ccnc23)cc1 |  | 5.48 | 
21 | Brc1cnc2c(Nc3ccc(N4CCOCC4)cc3)nc(-c3cccnc3)cn12 |  | 0.152 | GI50 (HCT-116): 2.3 µM; GI50 (HeLa): 13.4 µM
22 | Clc1ccc(Nc2nc(-c3cccnc3)cn3ccnc23)cc1 |  | 5.5 | 
23 | COc1ccc(Nc2nc(-c3cccnc3)cn3ccnc23)cc1 |  | 2.9 | 
24 | COc1ccc(NC(=O)Nc2cccc(-c3cn4ccnc4c(Nc4ccc(OC)cc4)n3)c2)cc1 |  | 7.9 | 
25 | COc1ccc(Nc2nc(-c3cccc(Cl)c3)cn3ccnc23)cc1 | 46 |  | 
26 | OC1CCC(Nc2nc(-c3cccnc3)cn3ccnc23)CC1 (configuration not stated) | 32 |  | 
27 | COc1ccc(Nc2nc(-c3cccc(NC(=O)COc4ccccc4)c3)cn3ccnc23)cc1 | 22 |  | 
28 | COc1ccc(Nc2nc(-c3ccn(C)n3)cn3ccnc23)cc1 |  | 9.7 | 
29 | COc1ccc(Nc2nc(-c3cccc(NC(=O)Nc4ccccc4)c3)cn3ccnc23)cc1 |  | 7.2 | 
30 | COc1ccc(Nc2nc(-c3ccc(OC)nc3)cn3ccnc23)cc1 | 30 |  | 
